One compound from ChEMBL document CHEMBL1145402, “Discovery of potent and muscle selective androgen receptor modulators through scaffold modifications” (J Med Chem, 2007) can be followed below.

One data set relates to Rattus norvegicus. Description: Stimulation of levator ani muscle weight in Sprague-Dawley rat at 1 mg/kg, po after 14 days. Format: functional. The gist of the method:
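Mature male rats were castrated two weeks before treatment. Compound was given […] once daily for two weeks, then levator ani muscle and ventral prostate were weighed. Weights are expressed as percent of a sham-operated, vehicle-treated intact control group, ±SEM.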

Data set [1] is described as follows: Toxicity against human hepatocyte. Format: cell-based. The conditions noted are these: hepatocytes.
Another data set concerns the target T1, Glucocorticoid receptor (Homo sapiens, UniProt P04150).
T1 sequence (P04150 whole entry): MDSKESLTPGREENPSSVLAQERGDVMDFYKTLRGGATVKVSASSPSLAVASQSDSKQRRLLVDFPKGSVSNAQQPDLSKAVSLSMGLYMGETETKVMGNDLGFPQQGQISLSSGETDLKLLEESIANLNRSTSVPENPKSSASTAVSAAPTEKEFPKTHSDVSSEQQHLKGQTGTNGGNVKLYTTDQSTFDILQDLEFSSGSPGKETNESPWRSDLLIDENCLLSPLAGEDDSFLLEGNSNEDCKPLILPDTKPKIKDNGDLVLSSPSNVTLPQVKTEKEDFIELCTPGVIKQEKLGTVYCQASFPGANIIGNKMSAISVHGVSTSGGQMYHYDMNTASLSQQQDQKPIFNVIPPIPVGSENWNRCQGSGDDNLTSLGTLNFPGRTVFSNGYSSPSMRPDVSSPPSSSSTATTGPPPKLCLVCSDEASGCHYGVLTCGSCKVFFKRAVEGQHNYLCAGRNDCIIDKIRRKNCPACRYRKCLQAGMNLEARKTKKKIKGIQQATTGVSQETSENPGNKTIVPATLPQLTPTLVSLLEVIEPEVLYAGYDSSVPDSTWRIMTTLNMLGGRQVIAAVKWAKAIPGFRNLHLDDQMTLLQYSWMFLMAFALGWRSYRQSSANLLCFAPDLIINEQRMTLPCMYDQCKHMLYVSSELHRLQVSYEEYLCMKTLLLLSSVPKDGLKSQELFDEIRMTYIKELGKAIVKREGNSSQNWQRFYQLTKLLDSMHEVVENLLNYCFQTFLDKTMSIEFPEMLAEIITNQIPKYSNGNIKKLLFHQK
Description: Binding affinity to glucocorticoid receptor.

Data set [2] can be described thus: Half life in Sprague-Dawley rat at 10 mg/kg, po and 5 mg/kg, iv. Format: ADME, organism-based. Conditions: in vivo. The method, boiled down:
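Rat pharmacokinetics used 5 mg/kg i.v. and 10 mg/kg p.o. dosing. Oral bioavailability (F%), half-life, oral Tmax and total body clearance were derived from plasma concentrations.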

The nature of data set [3]: Cmax in Sprague-Dawley rat at 10 mg/kg, po. It counts as ADME, organism-based. Further details: dose 10 mg/kg, route oral. Conditions: in vivo.
Data set [4] can be described thus: AUC(0-4h) in Sprague-Dawley rat at 10 mg/kg. Format: ADME, organism-based. Also on record: time < 5 hr, dose 10 mg/kg. The conditions noted are these: plasma.
The target of another data set is T2, Cytochrome P450 1A2 (Homo sapiens, UniProt P05177).
T2 sequence (P05177 whole entry): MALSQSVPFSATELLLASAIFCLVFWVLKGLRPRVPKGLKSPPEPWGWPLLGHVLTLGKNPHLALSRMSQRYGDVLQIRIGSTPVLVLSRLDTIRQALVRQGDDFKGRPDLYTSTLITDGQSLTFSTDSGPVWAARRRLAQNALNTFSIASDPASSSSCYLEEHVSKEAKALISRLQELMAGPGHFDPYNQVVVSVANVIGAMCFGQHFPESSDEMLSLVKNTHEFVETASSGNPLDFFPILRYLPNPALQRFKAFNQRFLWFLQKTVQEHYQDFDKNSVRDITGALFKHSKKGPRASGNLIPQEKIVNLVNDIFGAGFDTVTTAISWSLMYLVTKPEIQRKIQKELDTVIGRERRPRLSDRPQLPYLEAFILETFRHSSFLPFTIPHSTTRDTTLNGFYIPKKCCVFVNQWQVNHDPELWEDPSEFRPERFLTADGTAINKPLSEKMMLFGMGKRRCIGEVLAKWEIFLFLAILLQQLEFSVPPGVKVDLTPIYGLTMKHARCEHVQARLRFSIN
Nature of the data set: Inhibition of CYP1A2. It counts as ADME.

The target of another data set is Cytochrome P450 2D6 (Homo sapiens, UniProt P10635). Description: Inhibition of CYP2D6. It counts as ADME.

pIC50, pKi: −log10 of the molar value. A value given as a limit tells only on which side of the number the result lay.

Cytochrome P450 2D6, sequence (P10635 whole entry): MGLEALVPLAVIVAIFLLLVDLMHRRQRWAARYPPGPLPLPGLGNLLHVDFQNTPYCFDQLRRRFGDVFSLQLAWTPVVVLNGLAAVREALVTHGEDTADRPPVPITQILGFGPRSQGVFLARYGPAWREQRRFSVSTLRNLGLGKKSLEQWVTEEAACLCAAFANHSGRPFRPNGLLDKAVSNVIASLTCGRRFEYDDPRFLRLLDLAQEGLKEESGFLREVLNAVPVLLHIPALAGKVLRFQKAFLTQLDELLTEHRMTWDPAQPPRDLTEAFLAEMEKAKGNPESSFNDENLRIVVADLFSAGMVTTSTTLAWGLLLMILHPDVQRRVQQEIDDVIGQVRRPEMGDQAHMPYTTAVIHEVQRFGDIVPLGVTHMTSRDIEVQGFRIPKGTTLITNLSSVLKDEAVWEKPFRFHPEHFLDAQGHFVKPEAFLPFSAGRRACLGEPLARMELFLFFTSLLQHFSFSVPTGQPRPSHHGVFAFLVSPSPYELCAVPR

For orientation: pIC50 means −log10 of the IC50, conventionally taken in molar units. A low value points to a high IC50. For orientation: pKi means the Ki on a negative log10 scale, so that one unit is a factor of ten. The term half-life denotes the time in which the quantity being followed falls by half. A low value points to fast loss. One may read the Cmax as the highest concentration seen after dosing. One may read the AUC(0-t) as exposure summed from dosing to a finite time, without extrapolation to infinity. High values mean more exposure, low ones less exposure. On to `CC[C@H]1[C@@H]2[C@@H](O)CCN2C(=O)N1c1ccc(C#N)c(Cl)c1C`, for which, in the data set with Rattus norvegicus, the Activity was found to be 101%. In addition, the negative-log IC50 (pIC50) is under 3.70 in data set [1], under 4.40 on Cytochrome P450 1A2 and under 4.40 against Cytochrome P450 2D6. The pKi at Glucocorticoid receptor was under 5.00. The compound further gave a half-life in data set [2] of 5.5 h. This compound showed a Cmax in data set [3] of 2100 nM. The AUC(0-t) at 5 h in data set [4] was determined as 6.08 µM·h.
